Test results from ChEMBL document CHEMBL4689842, “EUbOPEN Chemogenomics Library wave 1” (2021).
“And” between values parts separate entries of the source, which are not always exact repeats. Equal values may be shown once.

System: U2OS
Assay: Multiplex assay against U2OS
Assay type: toxicity, cell-based
Conditions: human
In short: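 Imaging took place on a CQ1 microscope at 37°C and 5% CO2 once compound had been added to live cells stained at seeding with Hoechst33342, BioTracker Green Microtubule Cytoskeleton Dye, MitoTracker Red and Annexin V Alexa Fluor 680. CellPathfinder machine-learning gating classed cells as Hoechst high-intensity objects or normal cells, classed normal cells as having healthy, pyknosed or fragmented nuclei, and classed pyknosed cells as mitotic or apoptotic. Tubulin, mitochondrial-mass and membrane-permeability phenotypes are per cents of the healthy-nucleus cells.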

[1] = 12 h, 1 µM, compound concentration 1 uM, replicate 1
[2] = 12 h, 1 µM, compound concentration 1 uM, replicate 2
[3] = 12 h, 10 µM, compound concentration 10 uM, replicate 1
[4] = 12 h, 10 µM, compound concentration 10 uM, replicate 2
[5] = 24 h, 1 µM, compound concentration 1 uM, replicate 1
[6] = 24 h, 1 µM, compound concentration 1 uM, replicate 2
[7] = 24 h, 10 µM, compound concentration 10 uM, replicate 1
[8] = 24 h, 10 µM, compound concentration 10 uM, replicate 2
[9] = 48 h, 1 µM, compound concentration 1 uM, replicate 1
[10] = 48 h, 1 µM, compound concentration 1 uM, replicate 2
[11] = 48 h, 10 µM, compound concentration 10 uM, replicate 1
[12] = 48 h, 10 µM, compound concentration 10 uM, replicate 2

Cl.O=c1c2cccn2c2ccccc2n1CCCN1CCC(c2ccc(Cl)cc2)CC1
Population Apoptotic (%) [1]: 53%
Population Fragmented Nuclei (%) [1]: 8%
Population Healthy Nuclei (%) [1]: 77%
Population Hoechst High Intensity Objects (%) [1]: 7%
Population Membrane Permeable-Phenotype (%) [1]: 2%
Population Mitochondria Different-Phenotype (%) [1]: 55%
Population Mitotic Cells (%) [1]: 46%
Population Normal (%) [1]: 92%
Population Pyknosed Nuclei (%) [1]: 14%
Population Tubulin-Different-Phenotype (%) [1]: 39%
Total Cell Count [1]: 233
Population Apoptotic (%) [2]: 60%
Population Fragmented Nuclei (%) [2]: 16%
Population Healthy Nuclei (%) [2]: 73%
Population Hoechst High Intensity Objects (%) [2]: 8%
Population Membrane Permeable-Phenotype (%) [2]: 0%
Population Mitochondria Different-Phenotype (%) [2]: 56%
Population Mitotic Cells (%) [2]: 40%
Population Normal (%) [2]: 91%
Population Pyknosed Nuclei (%) [2]: 9%
Population Tubulin-Different-Phenotype (%) [2]: 30%
Total Cell Count [2]: 119
Population Apoptotic (%) [3]: 81%
Population Healthy Nuclei (%) [3]: 58%
Population Hoechst High Intensity Objects (%) [3]: 8%
Population Membrane Permeable-Phenotype (%) [3]: 61%
Population Mitotic Cells (%) [3]: 18%
Population Normal (%) [3]: 91%
Population Pyknosed Nuclei (%) [3]: 20%
Population Tubulin-Different-Phenotype (%) [3]: 99%
Total Cell Count [3]: 201
Population Apoptotic (%) [4]: 78%
Population Fragmented Nuclei (%) [4]: 21%
Population Healthy Nuclei (%) [4]: 57%
Population Hoechst High Intensity Objects (%) [4]: 11%
Population Membrane Permeable-Phenotype (%) [4]: 74%
Population Mitochondria Different-Phenotype (%) [4]: 98%
Population Mitotic Cells (%) [4]: 21%
Population Normal (%) [4]: 89%
Population Pyknosed Nuclei (%) [4]: 21%
Population Tubulin-Different-Phenotype (%) [4]: 98%
Total Cell Count [4]: 58
Population Apoptotic (%) [5]: 55%
Population Fragmented Nuclei (%) [5]: 9%
Population Healthy Nuclei (%) [5]: 73%
Population Hoechst High Intensity Objects (%) [5]: 4%
Population Membrane Permeable-Phenotype (%) [5]: 0%
Population Mitochondria Different-Phenotype (%) [5]: 45%
Population Mitotic Cells (%) [5]: 44%
Population Normal (%) [5]: 95%
Population Pyknosed Nuclei (%) [5]: 16%
Population Tubulin-Different-Phenotype (%) [5]: 26%
Total Cell Count [5]: 300
Population Apoptotic (%) [6]: 25%
Population Fragmented Nuclei (%) [6]: 16%
Population Healthy Nuclei (%) [6]: 70%
Population Hoechst High Intensity Objects (%) [6]: 7%
Population Membrane Permeable-Phenotype (%) [6]: 2%
Population Mitochondria Different-Phenotype (%) [6]: 38%
Population Mitotic Cells (%) [6]: 75%
Population Normal (%) [6]: 92%
Population Pyknosed Nuclei (%) [6]: 13%
Population Tubulin-Different-Phenotype (%) [6]: 19%
Total Cell Count [6]: 147
Population Apoptotic (%) [7]: 88%
Population Fragmented Nuclei (%) [7]: 21%
Population Healthy Nuclei (%) [7]: 45%
Population Hoechst High Intensity Objects (%) [7]: 6%
Population Membrane Permeable-Phenotype (%) [7]: 76%
Population Mitochondria Different-Phenotype (%) [7]: 96%
Population Mitotic Cells (%) [7]: 11%
Population Normal (%) [7]: 93%
Population Pyknosed Nuclei (%) [7]: 33%
Population Tubulin-Different-Phenotype (%) [7]: 100%
Total Cell Count [7]: 229
Population Apoptotic (%) [8]: 87%
Population Fragmented Nuclei (%) [8]: 14%
Population Healthy Nuclei (%) [8]: 64%
Population Hoechst High Intensity Objects (%) [8]: 7%
Population Membrane Permeable-Phenotype (%) [8]: 72%
Population Mitochondria Different-Phenotype (%) [8]: 98%
Population Mitotic Cells (%) [8]: 12%
Population Normal (%) [8]: 92%
Population Pyknosed Nuclei (%) [8]: 20%
Population Tubulin-Different-Phenotype (%) [8]: 98%
Total Cell Count [8]: 65
Population Apoptotic (%) [9]: 51%
Population Fragmented Nuclei (%) [9]: 6%
Population Healthy Nuclei (%) [9]: 82%
Population Hoechst High Intensity Objects (%) [9]: 4%
Population Membrane Permeable-Phenotype (%) [9]: 2%
Population Mitochondria Different-Phenotype (%) [9]: 17%
Population Mitotic Cells (%) [9]: 48%
Population Normal (%) [9]: 95%
Population Pyknosed Nuclei (%) [9]: 10%
Population Tubulin-Different-Phenotype (%) [9]: 11%
Total Cell Count [9]: 287
Population Apoptotic (%) [10]: 62%
Population Fragmented Nuclei (%) [10]: 18%
Population Healthy Nuclei (%) [10]: 70%
Population Hoechst High Intensity Objects (%) [10]: 5%
Population Membrane Permeable-Phenotype (%) [10]: 4%
Population Mitochondria Different-Phenotype (%) [10]: 24%
Population Mitotic Cells (%) [10]: 37%
Population Normal (%) [10]: 94%
Population Pyknosed Nuclei (%) [10]: 11%
Population Tubulin-Different-Phenotype (%) [10]: 18%
Total Cell Count [10]: 131
Population Apoptotic (%) [11]: 87%
Population Fragmented Nuclei (%) [11]: 18%
Population Healthy Nuclei (%) [11]: 28%
Population Hoechst High Intensity Objects (%) [11]: 12%
Population Membrane Permeable-Phenotype (%) [11]: 84%
Population Mitochondria Different-Phenotype (%) [11]: 100%
Population Mitotic Cells (%) [11]: 12%
Population Normal (%) [11]: 87%
Population Pyknosed Nuclei (%) [11]: 53%
Population Tubulin-Different-Phenotype (%) [11]: 100%
Total Cell Count [11]: 318
Population Apoptotic (%) [12]: 88%
Population Fragmented Nuclei (%) [12]: 16%
Population Healthy Nuclei (%) [12]: 46%
Population Hoechst High Intensity Objects (%) [12]: 10%
Population Membrane Permeable-Phenotype (%) [12]: 67%
Population Mitochondria Different-Phenotype (%) [12]: 97%
Population Mitotic Cells (%) [12]: 11%
Population Normal (%) [12]: 89%
Population Pyknosed Nuclei (%) [12]: 36%
Population Tubulin-Different-Phenotype (%) [12]: 97%
Total Cell Count [12]: 74

Cl.O=C(c1ccc(Nc2nccc(-c3cc4ccccc4s3)n2)cc1)N1CCC(N2CCCC2)CC1
Population Apoptotic (%) [1]: 31%
Population Fragmented Nuclei (%) [1]: 8%
Population Healthy Nuclei (%) [1]: 80%
Population Hoechst High Intensity Objects (%) [1]: 1%
Population Membrane Permeable-Phenotype (%) [1]: 18%
Population Mitochondria Different-Phenotype (%) [1]: 11%
Population Mitotic Cells (%) [1]: 68%
Population Normal (%) [1]: 98%
Population Pyknosed Nuclei (%) [1]: 11%
Population Tubulin-Different-Phenotype (%) [1]: 18%
Total Cell Count [1]: 145
Population Apoptotic (%) [2]: 0%
Population Fragmented Nuclei (%) [2]: 20%
Population Healthy Nuclei (%) [2]: 75%
Population Hoechst High Intensity Objects (%) [2]: 25%
Population Membrane Permeable-Phenotype (%) [2]: 13%
Population Mitochondria Different-Phenotype (%) [2]: 19%
Population Mitotic Cells (%) [2]: 100%
Population Normal (%) [2]: 74%
Population Pyknosed Nuclei (%) [2]: 4%
Population Tubulin-Different-Phenotype (%) [2]: 19%
Total Cell Count [2]: 110
Population Apoptotic (%) [3]: 68% and 85%
Population Fragmented Nuclei (%) [3]: 15% and 25%
Population Healthy Nuclei (%) [3]: 6%
Population Hoechst High Intensity Objects (%) [3]: 5% and 7%
Population Membrane Permeable-Phenotype (%) [3]: 46% and 76%
Population Mitochondria Different-Phenotype (%) [3]: 92%
Population Mitotic Cells (%) [3]: 31% and 14%
Population Normal (%) [3]: 94% and 92%
Population Pyknosed Nuclei (%) [3]: 77% and 66%
Total Cell Count [3]: 174 and 176
Population Apoptotic (%) [4]: 93% and 70%
Population Fragmented Nuclei (%) [4]: 35% and 26%
Population Healthy Nuclei (%) [4]: 7% and 13%
Population Membrane Permeable-Phenotype (%) [4]: 50% and 54%
Population Mitochondria Different-Phenotype (%) [4]: 100% and 81%
Population Normal (%) [4]: 78% and 93%
Population Pyknosed Nuclei (%) [4]: 57% and 60%
Population Tubulin-Different-Phenotype (%) [4]: 100% and 90%
Total Cell Count [4]: 73
Population Apoptotic (%) [5]: 38%
Population Fragmented Nuclei (%) [5]: 10%
Population Healthy Nuclei (%) [5]: 81%
Population Hoechst High Intensity Objects (%) [5]: 3%
Population Membrane Permeable-Phenotype (%) [5]: 19%
Population Mitochondria Different-Phenotype (%) [5]: 16%
Population Mitotic Cells (%) [5]: 61%
Population Normal (%) [5]: 96%
Population Pyknosed Nuclei (%) [5]: 8%
Population Tubulin-Different-Phenotype (%) [5]: 14%
Total Cell Count [5]: 148
Population Apoptotic (%) [6]: 44%
Population Fragmented Nuclei (%) [6]: 25%
Population Healthy Nuclei (%) [6]: 68%
Population Hoechst High Intensity Objects (%) [6]: 14%
Population Membrane Permeable-Phenotype (%) [6]: 12%
Population Mitochondria Different-Phenotype (%) [6]: 11%
Population Mitotic Cells (%) [6]: 55%
Population Normal (%) [6]: 85%
Population Pyknosed Nuclei (%) [6]: 5%
Population Tubulin-Different-Phenotype (%) [6]: 13%
Total Cell Count [6]: 97
Population Apoptotic (%) [7]: 94% and 98%
Population Fragmented Nuclei (%) [7]: 31% and 18%
Population Healthy Nuclei (%) [7]: 4% and 9%
Population Hoechst High Intensity Objects (%) [7]: 12% and 23%
Population Membrane Permeable-Phenotype (%) [7]: 100%
Population Mitochondria Different-Phenotype (%) [7]: 100% and 80%
Population Mitotic Cells (%) [7]: 5% and 1%
Population Normal (%) [7]: 87% and 76%
Population Pyknosed Nuclei (%) [7]: 63% and 71%
Population Tubulin-Different-Phenotype (%) [7]: 100%
Total Cell Count [7]: 171 and 213
Population Apoptotic (%) [8]: 100%
Population Fragmented Nuclei (%) [8]: 36% and 26%
Population Healthy Nuclei (%) [8]: 16%
Population Hoechst High Intensity Objects (%) [8]: 14% and 31%
Population Mitotic Cells (%) [8]: 0%
Population Normal (%) [8]: 85% and 68%
Population Pyknosed Nuclei (%) [8]: 59% and 58%
Population Tubulin-Different-Phenotype (%) [8]: 87%
Total Cell Count [8]: 192 and 76
Population Apoptotic (%) [11]: 98%
Population Fragmented Nuclei (%) [11]: 32%
Population Healthy Nuclei (%) [11]: 6%
Population Hoechst High Intensity Objects (%) [11]: 26%
Population Membrane Permeable-Phenotype (%) [11]: 75%
Population Mitochondria Different-Phenotype (%) [11]: 100%
Population Mitotic Cells (%) [11]: 1%
Population Normal (%) [11]: 73%
Population Pyknosed Nuclei (%) [11]: 61%
Population Tubulin-Different-Phenotype (%) [11]: 100%
Total Cell Count [11]: 154
Population Apoptotic (%) [12]: 100%
Population Fragmented Nuclei (%) [12]: 28%
Population Healthy Nuclei (%) [12]: 50%
Population Hoechst High Intensity Objects (%) [12]: 44%
Population Membrane Permeable-Phenotype (%) [12]: 100%
Population Mitotic Cells (%) [12]: 0%
Population Normal (%) [12]: 55%
Population Pyknosed Nuclei (%) [12]: 21%
Total Cell Count [12]: 77
